Measured values published in ChEMBL document CHEMBL3244360, “Usnic acid derivatives as potential antineoplastic agents” (J Med Chem, 1979).
Activity calls are given as the source filed them. The rule behind the calls is not given here.

What was measured:
[1] = Octanol-water partition coefficient, log P of the compound by high-performance liquid chromatography; format: physicochemical
L1210 = assay: Growth inhibition of mouse L1210 cells at 0.14 umol/ml after 23 to 46 hrs by coulter counter analysis; format: functional, cell-based
How it was run: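 L1210 cells grown in RPMI 1630 with 16.7% heat-inactivated fetal calf serum and gentamicin 40 µg/mL. Exponentially growing cells were washed and seeded at 1 × 10^5 cells/mL. Drug was added in Me2SO to a final 1.39 ± 0.17 × 10^-7 mol/mL with continuous exposure at 37 °C. Coulter counts at 23 and 46 h gave percent inhibition versus untreated control.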

[2] = Antitumor activity against mouse LCC cells allografted in mouse assessed as host median survival time at 25 mg/kg/day, ip administered as gum acacia suspension on days 1 to 9 relative to control; format: functional, Lewis lung carcinoma; settings: route intraperitoneal
How it was run: (§1)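 Tumored mice got the compound intraperitoneally as a gum acacia suspension once daily on days 1-9 (nine injections), with doses in (mg/kg)/day. Read-out was T/C, the median survival time of treated over control animals as a percentage. Dose-response assays were generally run in duplicate, and the highest T/C per assay is reported with its dose.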

P388 [3] = assay: Antitumor activity against mouse P388 cells allografted in mouse assessed as host median survival time at 200 mg/kg/day, ip administered as gum acacia suspension on days 1 to 9 relative to control; format: functional; settings: route intraperitoneal; how it was run: as §1
[4] = Antitumor activity against mouse LCC cells allografted in mouse assessed as host median survival time at 50 mg/kg/day, ip administered as gum acacia suspension on days 1 to 9 relative to control; format: functional, Lewis lung carcinoma; settings: route intraperitoneal; how it was run: as §1
P388 [5] = assay: Antitumor activity against mouse P388 cells allografted in mouse assessed as host median survival time at 25 mg/kg/day, ip administered as gum acacia suspension on days 1 to 9 relative to control; format: functional; settings: route intraperitoneal; how it was run: as §1
P388 [6] = assay: Antitumor activity against mouse P388 cells allografted in mouse assessed as host median survival time at 50 mg/kg/day, ip administered as gum acacia suspension on days 1 to 9 relative to control; format: functional; settings: route intraperitoneal; how it was run: as §1
P388 [7] = assay: Antitumor activity against mouse P388 cells allografted in mouse assessed as host median survival time at 12 mg/kg/day, ip administered as gum acacia suspension on days 1 to 9 relative to control; format: functional; settings: route intraperitoneal; how it was run: as §1
P388 [8] = assay: Antitumor activity against mouse P388 cells allografted in mouse assessed as host median survival time at 100 mg/kg/day, ip administered as gum acacia suspension on days 1 to 9 relative to control; format: functional; settings: route intraperitoneal; how it was run: as §1
[9] = Antitumor activity against mouse LCC cells allografted in mouse assessed as host median survival time at 12 mg/kg/day, ip administered as gum acacia suspension on days 1 to 9 relative to control; format: functional, Lewis lung carcinoma; settings: route intraperitoneal; how it was run: as §1
[10] = Antitumor activity against mouse LCC cells allografted in mouse assessed as host median survival time at 6 mg/kg/day, ip administered as gum acacia suspension on days 1 to 9 relative to control; format: functional, Lewis lung carcinoma; settings: route intraperitoneal; how it was run: as §1
P388 [11] = assay: Antitumor activity against mouse P388 cells allografted in mouse assessed as host median survival time at 6 mg/kg/day, ip administered as gum acacia suspension on days 1 to 9 relative to control; format: functional; settings: route intraperitoneal; how it was run: as §1
[12] = Solubility of the compound in ethanol at 25 degC measured per 100 ml; format: physicochemical
[13] = Antineoplastic activity against mouse LCC cells allografted in mouse assessed as increase in host life span at 20 to 200 mg/kg relative to control; format: functional, Lewis lung carcinoma; settings: dose mg/kg 20-200
[14] = Solubility of the compound in water at 25 degC measured per 100 ml; format: physicochemical; settings: buffer
[15] = Antitumor activity against mouse LCC cells allografted in mouse assessed as host median survival time at 200 mg/kg/day, ip administered as gum acacia suspension on days 1 to 9 relative to control; format: functional, Lewis lung carcinoma; settings: route intraperitoneal; how it was run: as §1
[16] = Antitumor activity against mouse LCC cells allografted in mouse assessed as host median survival time at 100 mg/kg/day, ip administered as gum acacia suspension on days 1 to 9 relative to control; format: functional, Lewis lung carcinoma; settings: route intraperitoneal; how it was run: as §1
[17] = Antitumor activity against mouse LCC cells allografted in mouse assessed as host median survival time at 3 mg/kg/day, ip administered as gum acacia suspension on days 1 to 9 relative to control; format: functional, Lewis lung carcinoma; settings: route intraperitoneal; how it was run: as §1

For CC(=O)Oc1c(C)c(O)c(C(C)=O)c2c1C1(C)C(=O)C(C(C)=O)=C(O)C=C1O2 (configuration not stated), the logP [1] was 2.7, the “growth inhibition (GI)” value (L1210) was “Active” and the T/C [2] was 118%. For the same molecule, the T/C (P388 [3]) was 113% and the T/C [4] was 112%.
With COC12CC(O)=C(C(C)=O)C(=O)C1(C)c1c(O)c(C)c(O)c(C(C)=O)c1O2 (mixture of isomers) the logP [1] was 2.3, the “growth inhibition (GI)” value (L1210) was “Active” and the T/C (P388 [5]) was 128%. The T/C [2] was 122%, the T/C [4] was 106% and the T/C (P388 [6]) was 122%.
In the case of CC(=O)c1c(O[C@@H]2O[C@H](CO)[C@@H](O)[C@H](O)[C@H]2O)c(C)c(O)c2c1OC1=CC(=O)/C(=C(/C)N)C(=O)C12C (some centres not stated), the T/C (P388 [7]) is reported as 104% and the T/C (P388 [5]) is reported as 108%.
For COC12CC(O)=C(C(C)=O)C(=O)C1(C)c1c(OC(C)=O)c(C)c(O)c(C(C)=O)c1O2 (mixture of isomers), the logP [1] was 2.6, the “growth inhibition (GI)” value (L1210) was “Active” and the T/C (P388 [5]) was 106%. For the same molecule, the T/C [4] was 108% and the T/C (P388 [8]) was 124%.
With CC(=O)c1c(O)c(C)c(O)c2c1OC1=CC(=O)c3c(C)noc3C12C (configuration not stated) the “growth inhibition (GI)” value (L1210) was “Active”, the T/C [9] was 117% and the T/C [10] was 112%. For the same molecule, the T/C (P388 [8]) was 114%.
Work on CC(=O)c1c(O)c(C)c(O)c2c1OC1=Cc3onc(C)c3C(=O)C12C (configuration not stated) yielded a T/C [4] of 111% and a T/C (P388 [8]) of 104%.
With CC(=O)Oc1c(C)c(OC(C)=O)c2c(c1C(C)=O)OC1=CC(O)=C(C(C)=O)C(=O)C12C (configuration not stated) the logP [1] was 2.5, the “growth inhibition (GI)” value (L1210) was “Active” and the T/C [9] was 117%. The T/C [10] was 111%, the T/C (P388 [11]) was 115% and the T/C (P388 [3]) was 144%.
In the case of CC(=O)C1=C(O)CC2Oc3c(C(C)=O)c(O)c(C)c(O)c3C2(C)C1=O (configuration not stated), the logP [1] is reported as 2.4, the “growth inhibition (GI)” value (L1210) is reported as “Active” and the T/C (P388 [5]) is reported as 118%. For the same molecule, the T/C [9] was 107%, the T/C [4] was 107% and the T/C (P388 [8]) was 128%.
With CC(=O)C1=C(O)C=C2Oc3c(C(C)=O)c(O)c(C)c(O)c3[C@]2(C)C1=O [(-)-USNIC ACID] the logP [1] was 2.88, the “growth inhibition (GI)” value (L1210) was “Active” and the solubility [12] was 20 mg. It also gave an Activity [13] of 35%, a T/C (P388 [8]) of 141% and a solubility [14] of under 10 mg.
In the case of CC(=O)C1=C(O)C=C2Oc3c(C(C)=O)c(O[C@@H]4O[C@H](CO)[C@@H](O)[C@H](O)[C@H]4O)c(C)c(O)c3C2(C)C1=O (some centres not stated), the logP [1] is reported as 0.56, the T/C (P388 [5]) is reported as 102% and the T/C (P388 [6]) is reported as 108%.
With CC(=O)c1c(O)c(C)c(O)c2c1OC1=Cc3c(c(C)nn3C)C(=O)C12C (configuration not stated) the logP [1] was 2.8, the “growth inhibition (GI)” value (L1210) was “Active” and the T/C [9] was 103%. It also gave a T/C (P388 [6]) of 118% and a T/C [15] of 112%.
In the case of CC(=O)c1c(O)c(C)c(O)c2c1OC1=Cc3c(c(C)nn3-c3ccccc3)C(=O)C12C (configuration not stated), the logP [1] is reported as 3.2, the T/C [16] is reported as 108% and the “growth inhibition (GI)” value (L1210) is reported as “Active”. It also gave a T/C [2] of 111%, a T/C (P388 [11]) of 122% and a T/C (P388 [3]) of 110%.
In the case of CC(=O)Oc1c(C)c(OC(C)=O)c2c(c1C(C)=O)OC1CC(=O)C(C(C)=O)=C(O)C21C (mixture of isomers), the logP [1] is reported as 2.3, the “growth inhibition (GI)” value (L1210) is reported as “Active” and the T/C (P388 [5]) is reported as 108%. It also gave a T/C [4] of 114%, a T/C [17] of 104% and a T/C (P388 [6]) of 112%.
For CC(=O)c1c(O)c(C)c(O)c2c1OC1=CC(=O)/C(=C(\C)N)C(=O)C12C (configuration not stated), the logP [1] was 3.2, the “growth inhibition (GI)” value (L1210) was “Active” and the T/C [10] was 110%. For the same molecule, the T/C (P388 [11]) was 107% and the T/C [4] was 111%.
With C=C1c2c(O)c(C)c(O)c(C(C)=O)c2OC12C=C(C(=O)O)C(=O)C2 (configuration not stated) the T/C (P388 [7]) was 112%, the logP [1] was 1.3 and the T/C [16] was 109%. It also gave a T/C (P388 [5]) of 108% and a T/C [4] of 127%.
